Source: ChEMBL document CHEMBL2062460, “Disubstituted thiourea derivatives and their activity on CNS: synthesis and biological evaluation” (Eur J Med Chem, 2012)
In brackets after ≈: the same amount, converted by molar mass. Activity calls are given as the source filed them. The calls are words filed in the database; no cut-off is given here.

Columns and labels:
[1] = system: Bacillus subtilis; test: Antibacterial activity against Bacillus subtilis ATCC 6633 at 400 ug/disc after 18 hrs by disc diffusion method; format: functional; conditions: ATCC 6633, 18 h, read-out: DIZ
In short: (§1)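 Disc diffusion per CLSI on Mueller–Hinton II agar; 9 mm paper discs loaded from methanol or DMSO solutions to 400 µg per disc, dried; growth inhibition zone diameter read after 18 h at 35 °C.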

[2] = system: Staphylococcus aureus; test: Antibacterial activity against methicillin-susceptible Staphylococcus aureus clinical isolate 267/08 after 18 hrs by twofold serial agar dilution technique; format: functional; conditions: clinical isolate 267/08, 18 h
In short: (§2)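 Clinical isolates came from patients in Warsaw Medical University Hospitals and were classed as methicillin-susceptible or -resistant. MIC was determined by twofold serial agar dilution on Mueller–Hinton II agar (CLSI), 3.125–400 µg/mL in agar, with compounds in methanol or DMSO. Inoculum was 10^4 CFU/mL and plates were read after 18 h at 35 °C.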

[3] = system: Candida parapsilosis; test: Antifungal activity against Candida parapsilosis ATCC 22019 at 400 ug/disc after 18 hrs by disc diffusion method; format: functional, organism-based
In short: (§3)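 Yeasts tested by disc diffusion (CLSI) on RPMI agar with 2% glucose; 9 mm paper discs bearing 400 µg compound from methanol or DMSO solution; inhibition zone diameter read after 18 h at 35 °C.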

[4] = system: Staphylococcus aureus; test: Antibacterial activity against methicillin-resistant Staphylococcus aureus clinical isolate 275/08 after 18 hrs by twofold serial agar dilution technique; format: functional; conditions: clinical isolate 275/08, 18 h; in short: as §2
[5] = system: Staphylococcus epidermidis; test: Antibacterial activity against methicillin-resistant Staphylococcus epidermidis clinical isolate 341/09 after 18 hrs by twofold serial agar dilution technique; format: functional; conditions: clinical isolate 341/09, 18 h; in short: as §2
[6] = system: Escherichia coli; test: Antibacterial activity against Escherichia coli ATCC 25922 at 400 ug/disc after 18 hrs by disc diffusion method; format: functional, organism-based; in short: as §1
[7] = system: Staphylococcus aureus; test: Antibacterial activity against methicillin-resistant Staphylococcus aureus clinical isolate 357/09 after 18 hrs by twofold serial agar dilution technique; format: functional; conditions: clinical isolate 357/09, 18 h; in short: as §2
[8] = system: Candida albicans; test: Antifungal activity against Candida albicans ATCC 90028 at 400 ug/disc after 18 hrs by disc diffusion method; format: functional, organism-based; in short: as §3
[9] = system: Pseudomonas aeruginosa; test: Antibacterial activity against Pseudomonas aeruginosa NCTC 6749 at 400 ug/disc after 18 hrs by disc diffusion method; format: functional, organism-based; in short: as §1
[10] = system: Staphylococcus aureus; test: Antibacterial activity against Staphylococcus aureus ATCC 6538 after 18 hrs by twofold serial agar dilution technique; format: functional; conditions: ATCC 6538, 18 h
In short: (§4)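 Twofold serial agar dilution on Mueller–Hinton II agar, following CLSI guidelines. Compounds were dissolved in methanol or DMSO and tested at final agar concentrations of 3.125–400 µg/mL. Final inoculum was 10^4 CFU/mL.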

[11] = system: Staphylococcus aureus; test: Antibacterial activity against methicillin-resistant Staphylococcus aureus clinical isolate 277/08 after 18 hrs by twofold serial agar dilution technique; format: functional; conditions: clinical isolate 277/08, 18 h; in short: as §2
[12] = system: Staphylococcus epidermidis; test: Antibacterial activity against methicillin-resistant Staphylococcus epidermidis clinical isolate 311/08 after 18 hrs by twofold serial agar dilution technique; format: functional; conditions: clinical isolate 311/08, 18 h; in short: as §2
[13] = system: Escherichia coli; test: Antibacterial activity against Escherichia coli ATCC 10538 at 400 ug/disc after 18 hrs by disc diffusion method; format: functional, organism-based; in short: as §1
[14] = system: Staphylococcus aureus; test: Antibacterial activity against methicillin-susceptible Staphylococcus aureus clinical isolate 367/09 after 18 hrs by twofold serial agar dilution technique; format: functional; conditions: clinical isolate 367/09, 18 h; in short: as §2
[15] = system: Staphylococcus aureus; test: Antibacterial activity against methicillin-resistant Staphylococcus aureus clinical isolate 325/09 after 18 hrs by twofold serial agar dilution technique; format: functional; conditions: clinical isolate 325/09, 18 h; in short: as §2
[16] = system: Staphylococcus epidermidis; test: Antibacterial activity against methicillin-resistant Staphylococcus epidermidis clinical isolate 316/08 after 18 hrs by twofold serial agar dilution technique; format: functional; conditions: clinical isolate 316/08, 18 h; in short: as §2
[17] = system: Bordetella bronchiseptica; test: Antibacterial activity against Bordetella bronchiseptica ATCC 4617 at 400 ug/disc after 18 hrs by disc diffusion method; format: functional, organism-based; in short: as §1
[18] = system: Enterococcus hirae; test: Antibacterial activity against Enterococcus hirae ATCC 10541 at 400 ug/disc after 18 hrs by disc diffusion method; format: functional; conditions: ATCC 10541, 18 h, read-out: DIZ; in short: as §1
[19] = system: Pseudomonas aeruginosa; test: Antibacterial activity against Pseudomonas aeruginosa ATCC 15442 at 400 ug/disc after 18 hrs by disc diffusion method; format: functional, organism-based; in short: as §1
[20] = system: Staphylococcus epidermidis; test: Antibacterial activity against methicillin-resistant Staphylococcus epidermidis clinical isolate 317/08 after 18 hrs by twofold serial agar dilution technique; format: functional; conditions: clinical isolate 317/08, 18 h; in short: as §2
[21] = system: Staphylococcus aureus; test: Antibacterial activity against Staphylococcus aureus ATCC 29213 after 18 hrs by twofold serial agar dilution technique; format: functional; conditions: ATCC 29213, 18 h; in short: as §4
[22] = system: Staphylococcus aureus; test: Antibacterial activity against methicillin-susceptible Staphylococcus aureus clinical isolate 261/08 after 18 hrs by twofold serial agar dilution technique; format: functional; conditions: clinical isolate 261/08, 18 h; in short: as §2
[23] = system: Micrococcus luteus; test: Antibacterial activity against Micrococcus luteus ATCC 9341 at 400 ug/disc after 18 hrs by disc diffusion method; format: functional; conditions: ATCC 9341, 18 h, read-out: DIZ; in short: as §1
[24] = system: Escherichia coli; test: Antibacterial activity against Escherichia coli NCTC 8196 at 400 ug/disc after 18 hrs by disc diffusion method; format: functional, organism-based; in short: as §1
[25] = system: Staphylococcus aureus; test: Antibacterial activity against methicillin-susceptible Staphylococcus aureus clinical isolate 339/09 after 18 hrs by twofold serial agar dilution technique; format: functional; conditions: clinical isolate 339/09, 18 h; in short: as §2
[26] = system: Micrococcus luteus; test: Antibacterial activity against Micrococcus luteus ATCC 10240 at 400 ug/disc after 18 hrs by disc diffusion method; format: functional; conditions: ATCC 10240, 18 h, read-out: DIZ; in short: as §1
[27] = system: Staphylococcus epidermidis; test: Antibacterial activity against methicillin-resistant Staphylococcus epidermidis clinical isolate 318/08 after 18 hrs by twofold serial agar dilution technique; format: functional; conditions: clinical isolate 318/08, 18 h; in short: as §2
[28] = system: Staphylococcus epidermidis; test: Antibacterial activity against methicillin-resistant Staphylococcus epidermidis clinical isolate 377/09 after 18 hrs by twofold serial agar dilution technique; format: functional; conditions: clinical isolate 377/09, 18 h; in short: as §2
[29] = system: Bacillus subtilis; test: Antibacterial activity against Bacillus subtilis ATCC 6633 after 18 hrs by twofold serial agar dilution technique; format: functional; conditions: ATCC 6633, 18 h
[30] = system: Staphylococcus aureus; test: Antibacterial activity against methicillin-susceptible Staphylococcus aureus clinical isolate 372/09 after 18 hrs by twofold serial agar dilution technique; format: functional; conditions: clinical isolate 372/09, 18 h; in short: as §2
[31] = system: Staphylococcus epidermidis; test: Antibacterial activity against methicillin-resistant Staphylococcus epidermidis clinical isolate 315/08 after 18 hrs by twofold serial agar dilution technique; format: functional; conditions: clinical isolate 315/08, 18 h; in short: as §2
[32] = system: Proteus vulgaris; test: Antibacterial activity against Proteus vulgaris NCTC 4635 at 400 ug/disc after 18 hrs by disc diffusion method; format: functional, organism-based; in short: as §1
[33] = system: Micrococcus luteus; test: Antibacterial activity against Micrococcus luteus ATCC 10240 after 18 hrs by twofold serial agar dilution technique; format: functional; conditions: ATCC 10240, 18 h
[34] = system: Staphylococcus aureus; test: Antibacterial activity against Staphylococcus aureus NCTC 4163 after 18 hrs by twofold serial agar dilution technique; format: functional; conditions: NCTC 4163, 18 h; in short: as §4
[35] = system: Staphylococcus epidermidis; test: Antibacterial activity against methicillin-resistant Staphylococcus epidermidis clinical isolate 342/09 after 18 hrs by twofold serial agar dilution technique; format: functional; conditions: clinical isolate 342/09, 18 h; in short: as §2
[36] = system: Staphylococcus epidermidis; test: Antibacterial activity against methicillin-resistant Staphylococcus epidermidis clinical isolate 340/09 after 18 hrs by twofold serial agar dilution technique; format: functional; conditions: clinical isolate 340/09, 18 h; in short: as §2

SMILES	zone of inhibition at 400 µg/disc [1]	MIC [2]	diameter of the inhibition zone (DIZ) [3]	MIC [4]	MIC [5]	diameter of the inhibition zone (DIZ) [6]	MIC [7]	diameter of the inhibition zone (DIZ) [8]	diameter of the inhibition zone (DIZ) [9]	MIC [10]	MIC [11]	MIC [12]	diameter of the inhibition zone (DIZ) [13]	MIC [14]	MIC [15]	MIC [16]	diameter of the inhibition zone (DIZ) [17]	zone of inhibition at 400 µg/disc [18]	diameter of the inhibition zone (DIZ) [19]	MIC [20]	further results
S=C(Nc1nc[nH]n1)Nc1ccccc1Br	17 mm	50 mg/L (≈ 168 µM)	inactive	100 mg/L (≈ 335 µM)	100 mg/L (≈ 335 µM)	inactive	50 mg/L (≈ 168 µM)	inactive	inactive	50 mg/L (≈ 168 µM)	50 mg/L (≈ 168 µM)	100 mg/L (≈ 335 µM)	inactive	50 mg/L (≈ 168 µM)	50 mg/L (≈ 168 µM)	100 mg/L (≈ 335 µM)	inactive	13 mm	inactive	100 mg/L (≈ 335 µM)	MIC [21]: 50 mg/L (≈ 168 µM); MIC [22]: 50 mg/L (≈ 168 µM); zone of inhibition at 400 µg/disc [23]: 16 mm; diameter of the inhibition zone (DIZ) [24]: inactive; MIC [25]: 50 mg/L (≈ 168 µM); zone of inhibition at 400 µg/disc [26]: 15 mm; MIC [27]: 50 mg/L (≈ 168 µM); MIC [28]: 50 mg/L (≈ 168 µM); MIC [29]: 12.5 mg/L (≈ 41.9 µM); MIC [30]: 50 mg/L (≈ 168 µM); MIC [31]: 100 mg/L (≈ 335 µM); diameter of the inhibition zone (DIZ) [32]: inactive; MIC [33]: 6.25 mg/L (≈ 21 µM); MIC [34]: 50 mg/L (≈ 168 µM); MIC [35]: 50 mg/L (≈ 168 µM); MIC [36]: 50 mg/L (≈ 168 µM)
S=C(Nc1ccc(Cl)cc1)Nc1nc[nH]n1	22 mm	25 mg/L (≈ 98.5 µM)	inactive	25 mg/L (≈ 98.5 µM)	12.5 mg/L (≈ 49.3 µM)	inactive	50 mg/L (≈ 197 µM)	inactive	inactive	25 mg/L (≈ 98.5 µM)	50 mg/L (≈ 197 µM)	25 mg/L (≈ 98.5 µM)	inactive	25 mg/L (≈ 98.5 µM)	25 mg/L (≈ 98.5 µM)	25 mg/L (≈ 98.5 µM)	inactive	23 mm	inactive	25 mg/L (≈ 98.5 µM)	MIC [21]: 25 mg/L (≈ 98.5 µM); MIC [22]: 25 mg/L (≈ 98.5 µM); zone of inhibition at 400 µg/disc [23]: 26 mm; diameter of the inhibition zone (DIZ) [24]: inactive; MIC [25]: 25 mg/L (≈ 98.5 µM); zone of inhibition at 400 µg/disc [26]: 30 mm; MIC [27]: 25 mg/L (≈ 98.5 µM); MIC [28]: 25 mg/L (≈ 98.5 µM); MIC [29]: 12.5 mg/L (≈ 49.3 µM); MIC [30]: 25 mg/L (≈ 98.5 µM); MIC [31]: 25 mg/L (≈ 98.5 µM); diameter of the inhibition zone (DIZ) [32]: inactive; MIC [33]: 25 mg/L (≈ 98.5 µM); MIC [34]: 25 mg/L (≈ 98.5 µM); MIC [35]: 200 mg/L (≈ 788 µM); MIC [36]: 12.5 mg/L (≈ 49.3 µM)
